ChEMBL document CHEMBL1132176, “Novel A,B,E-ring-modified camptothecins displaying high lipophilicity and markedly improved human blood stabilities” (J Med Chem, 1999)

What was measured:
[1] = Equilibrium association (binding) constant interacting with Unilamellar Vesicles of electroneutral DMPC in PBSbuffer at pH 7.4 and 37 C; format: ADME
How it was run: (§1)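 Fluorescence anisotropy titration of 1 μM drug (lactone form) with small unilamellar vesicles, in PBS at pH 7.4 and 37 °C. Anisotropy was read about 1 min after adding drug at each lipid concentration to limit lactone hydrolysis. Adsorption isotherms were constructed, and K was taken from the slopes of double-reciprocal plots, with 10% uncertainty.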

[2] = Equilibrium association (binding) constant interacting with Unilamellar Vesicles of negatively charged DMPG in PBS buffer at pH 7.4 and 37 C; format: ADME; how it was run: as §1
[3] = Stability parameter for the compound in mouse blood after 3h; format: ADME; conditions: read-out: Lactone
How it was run: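 Drug was incubated in mouse blood at pH 7.4 and 37 °C for 3 h. Blood was kept at 5 °C after drawing and before the start. The percent lactone remaining was measured by HPLC.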

[4] = Stability parameter for the compound at a concentration of 1 uM in human serum albumin(HSA) after 3h; format: ADME; conditions: read-out: Lactone
How it was run: (§2)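 Lactone-to-carboxylate hydrolysis followed by HPLC; drug at 1 μM incubated at 37 °C for 3 h in human whole blood, plasma, or PBS (pH 7.4) with or without physiologically relevant levels of HSA or albumin-free RBCs ((5 ± 1) × 10^6 cell/μL). Plasma continuously aerated with blood gas to hold pH 7.5 ± 0.1. Blood kept at 5 °C before start. Value is % lactone remaining.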

[5] = Stability parameter for the compound at a concentration of 1 uM in whole human blood after 3h; format: ADME; conditions: read-out: Lactone; how it was run: as §2
[6] = Stability parameter for the compound at a concentration of 1 uM in phosphate-buffered saline(PBS, pH 7.4) after 3h; format: physicochemical; conditions: read-out: Lactone; how it was run: as §2
[7] = Stability parameter for the compound at a concentration of 1 uM in red blood cells(RBC) after 3h; format: ADME, cell-based; conditions: read-out: Lactone; how it was run: as §2
[8] = Stability parameter for the compound in human blood after 3h; format: ADME; conditions: read-out: Lactone
[9] = Stability parameter for the compound at a concentration of 1 uM in plasma after 3h; format: ADME, cell-free; conditions: read-out: Lactone; how it was run: as §2

SMILES	K DMPC [1]	K DMPG [2]	remaining at 3 h [3]	remaining at 3 h, 1 µM [4]	remaining at 3 h, 1 µM [5]	remaining at 3 h, 1 µM [6]	remaining at 3 h, 1 µM [7]	remaining at 3 h [8]	remaining at 3 h, 1 µM [9]
CCC1(O)CC(=O)OCc2c1cc1n(c2=O)Cc2c-1nc1ccccc1c2[Si](C)(C)C(C)(C)C (stereo unspecified)	14000 M⁻¹	19000 M⁻¹	80%	88.1%	86.6%	84.9%	92%	87%	85%
CCC1(O)CC(=O)OCc2c1cc1n(c2=O)Cc2c-1nc1ccc(O)cc1c2[Si](C)(C)C(C)(C)C (stereo unspecified)	8000 M⁻¹	4000 M⁻¹	70%	82.9%	84.9%	83.1%	88.5%	85%	61.5%
CCC1(O)CC(=O)OCc2c1cc1n(c2=O)Cc2c-1nc1ccc(N)cc1c2[Si](C)(C)C(C)(C)C (stereo unspecified)	9000 M⁻¹	9000 M⁻¹	61%	86.8%	85.2%	83.7%	85.5%	85%	71.1%
CCC(O)(CC(=O)O)c1cc2n(c(=O)c1CO)Cc1c-2nc2ccc(N)cc2c1[Si](C)(C)C(C)(C)C (stereo unspecified)	800 M⁻¹	80 M⁻¹							
CCC(O)(CC(=O)O)c1cc2n(c(=O)c1CO)Cc1c-2nc2ccc(O)cc2c1[Si](C)(C)C(C)(C)C (stereo unspecified)	700 M⁻¹	100 M⁻¹							
CCC1(O)CC(=O)OCc2c1cc1n(c2=O)Cc2c-1nc1ccc(N)cc1c2[Si](C)(C)C (stereo unspecified)	1400 M⁻¹	800 M⁻¹	72%	81.4%	56.4%	82.8%	84.8%	56%	40.3%
CC[C@@]1(O)C(=O)OCc2c1cc1n(c2=O)Cc2cc3ccccc3nc2-1 [CAMPTOTHECIN]	100 M⁻¹	100 M⁻¹	20%					7%	
CC[C@@]1(O)C(=O)OCc2c1cc1n(c2=O)Cc2cc3c(CN(C)C)c(O)ccc3nc2-1 [TOPOTECAN]	10 M⁻¹	50 M⁻¹							
